Sampled rows, rich in hits. Any-hit rate of the full collection: about 2.2%.
PvdQ inh: P. aeruginosa PvdQ acylase inhibition | inhibition, % at 10 µM | purified PvdQ acylase, fluorescence plate reader | 340,000 tested, 0.063% active; in the data active means inhibition above about 30%, passing the limit was not always enough
PHOSPHO1 block: blocks human PHOSPHO1 phosphatase activity; Q8TCT1; recombinant PHOSPHO1, absorbance phosphatase assay; inhibition, % at 13.3 µM; 290,000 tested, 1.1% active; AID 1565; in the data active means inhibition above about 60%
Target sequence (Q8TCT1 whole entry, looked up): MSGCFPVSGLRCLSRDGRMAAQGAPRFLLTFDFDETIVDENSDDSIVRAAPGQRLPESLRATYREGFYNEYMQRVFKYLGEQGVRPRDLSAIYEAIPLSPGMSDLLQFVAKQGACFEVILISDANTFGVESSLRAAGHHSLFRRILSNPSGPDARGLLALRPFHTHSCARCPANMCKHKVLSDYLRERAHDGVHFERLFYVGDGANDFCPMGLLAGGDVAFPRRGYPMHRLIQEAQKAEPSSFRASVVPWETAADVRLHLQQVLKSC
Yeast superoxide: lowers age-related superoxide in aged yeast cells | S. cerevisiae aged cells, superoxide DHE fluorescence; active compounds read low | superoxide response (% of plate mean), % at 10 µM | 330,000 tested, 0.18% active | AID 2690;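 active means superoxide response under a set limit, about three screen SD below normal, cut at about 65% in these data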;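 further: yeast aged for seven days with compound at 30 °C before DHE staining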
VIM-2 inhibitor: blocks Pseudomonas aeruginosa VIM-2 metallo-beta-lactamase; purified VIM-2, nitrocefin hydrolysis, epi-absorbance fluorescence; inhibition, % at 5.6 µM; AID 1527; 290,000 tested, 0.89% active;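 active means inhibition above the mean of all tested compounds plus 3 SD, cutoff set per screening run, cut at about 7.5% in these data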;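 further: red hydrolysis product quenches plate fluorescence so inhibitors raise well fluorescence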
IMP-1 inhibitor: inhibitors of Pseudomonas aeruginosa IMP-1 metallo-beta-lactamase; 290,000 tested, 0.45% active; inhibition, % at 5.6 µM; purified IMP-1, nitrocefin hydrolysis, epi-absorbance fluorescence; AID 1556;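 active means inhibition above the mean plus 3 SD of all compounds in the same screening run, cut at about 4.5% in these data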
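Assay system: purified IMP-1; Quantity: IMP-1 0.2 nM before substrate addition; Medium: HEPES buffer pH 7.1 with ZnSO4 and Brij 35; Incubation: 15 min enzyme–compound preincubation, then 25 min nitrocefin reaction, 25 °C; Signal: fluorescence quenching readout, ex 480/em 530 nm; Controls: DMSO with and without IMP-1; Repeats: singlicate testing.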
A number is an active result; i = inactive; nt = not tested or not shown.

SMILES	PvdQ inh	PHOSPHO1 block	Yeast superoxide	VIM-2 inhibitor	IMP-1 inhibitor
COc1ccc(CCNC(=O)c2cc3c(=O)n4ccccc4nc3n(CCN3CCOCC3)c2=N)cc1	i	i	i	i	i
O=C(COc1cc2oc(=O)c3c(c2cc1Cl)CCC3)Nc1ccccn1	i	i	i	i	i
Cn1c2ccccc2c(=O)c2cc(C#Cc3ccc(N)cc3)ccc21	i	i	i	i	i
Cc1c(C)c2ccc(OCC(=O)Nc3ccc(S(N)(=O)=O)cc3)c(C)c2oc1=O	i	i	i	7.8	i
Cc1cc(OCc2n[nH]c(=S)n2-c2ccccc2)ccc1Cl	i	i	i	i	i
COc1ccc(C2C3=C(N=C4SCC(=O)N42)c2ccccc2CC3)cc1OC (stereo not drawn)	i	i	i	i	5.9
CCCOc1cc(N)ccc1C(=O)OCCN(CC)CC	i	nt	i	nt	nt
O=C(NCc1ccc(F)cc1)c1ccc(CNc2c(N3CCOCC3)c(=O)c2=O)cc1	i	61	i	i	i
Cc1cccc(NC2=NCC(=O)N2Cc2ccccc2)c1	i	i	i	i	8.6
Oc1ccccc1-c1n[nH]c(=S)n1Cc1ccco1	i	94	i	i	i
O=C(NCc1ccc(F)cc1)C1CCC(CNc2c(N3CCCCC3)c(=O)c2=O)CC1 (stereo not drawn)	i	i	63	i	i
COc1cc(NCCCCCCCN)c2ncccc2c1	i	i	i	7.8	i
O=C(CCC1CCCN(C(=O)c2ccc3cc[nH]c3c2)C1)N1CCN(c2ccccn2)CC1 (stereo not drawn)	i	i	i	i	i
C=CCn1c(O)c(C2=c3ccccc3=NC2=O)sc1=Nc1ccc(O)cc1	i	i	i	nt	nt
COCCNS(=O)(=O)c1cccc2cccnc12	i	i	i	nt	nt
CC(=O)N/N=C/c1cc(C)n(-c2ccc(Br)cc2)c1C	i	i	i	i	i
CCSc1nnc2c3cc(CC)ccc3n(C)c2n1	i	i	i	8.2	i
COc1ccc(CCNC(=O)c2cc3c(=O)n4ccccc4nc3n(CCCN3CCOCC3)c2=N)cc1	i	i	i	10.4	i
Cc1ccc(S(=O)(=O)N2CCCCC2C(=O)N2CCN(C)CC2)cc1 (stereo not drawn)	i	61.5	i	i	i
O=C(COC(=O)c1cnccn1)c1cccc([N+](=O)[O-])c1	i	i	i	i	i
O=C(NCCCO)c1ccc2nc(-c3ccco3)c(-c3ccco3)nc2c1	i	i	nt	i	i
CN(C)c1ccc(N=Nc2ccc(S(N)(=O)=O)cc2)cc1	i	i	i	i	9.1
COC(=O)Nc1sccc1C(=O)Nc1sccc1C(=O)OC	i	i	i	i	i
O=C(c1ccc(-n2cccc2)cc1)N1CCN(Cc2ccccc2)CC1	i	i	i	i	i
CCN(CC)Cc1c(C(=O)N/N=C/c2cccc3ccccc23)nnn1-c1nonc1N	i	i	i	i	i
SMILES	PvdQ inh	PHOSPHO1 block	Yeast superoxide	VIM-2 inhibitor	IMP-1 inhibitor
CC(=O)C1=C(C)NC(SCC(=O)c2ccc(Cl)cc2Cl)=C(C#N)C1c1ccco1 (stereo not drawn)	i	74.0	i	i	i
CCN(CC)C(=O)c1[nH]cnc1C(=O)NC1CCN(C(=O)OC(C)(C)C)CC1	i	nt	i	nt	nt
Cc1cc(NCCCN2CCOCC2)n2ncc(-c3ccc(Cl)cc3)c2n1	i	i	i	i	i
CCn1c(COc2ccccc2)nnc1SCC(=O)CC(=O)Nc1ccccc1OC	i	92	i	i	i
COc1ccc(C2C(C(C)=O)=C(C)N=c3s/c(=C\c4ccco4)c(=O)n32)c(OC)c1 (stereo not drawn)	i	93.8	i	i	i
O=[N+]([O-])c1cc(-c2ccc(C(=S)N3CCOCC3)o2)ccc1Cl	i	60.9	i	i	i
O=C(CSc1nc2ccc(S(=O)(=O)N3CCOCC3)cc2[nH]1)N1CCOCC1	i	67.0	i	i	i
Cn1c(=O)c2[nH]c(C(O)c3ccc(Cl)cc3)nc2n(C)c1=O (stereo not drawn)	i	nt	nt	nt	nt
O=C(c1ccccc1)N1CCN(c2ccc([N+](=O)[O-])cc2-n2cccc2)CC1	i	i	i	i	i
CC(NC(=O)COC(=O)/C(=C/c1cccs1)c1cccs1)c1ccccc1 (stereo not drawn)	i	i	i	i	i
CCSc1nc2nccnc2c(=O)[nH]1	i	nt	nt	nt	nt
O=C(NCCO)Nc1ccc2nc(-c3ccco3)c(-c3ccco3)nc2c1	nt	i	i	i	6.4
CNC(C)C#Cc1ccc2oc3cccc(OC)c3c(=O)c2c1 (stereo not drawn)	i	i	i	8.3	i
Cc1nc2sc(C)c(C)c2c(=O)[nH]1	i	i	i	i	i
Cc1ccc(-c2ccc(/C=N/N3C(=O)C4C5C=CC(C6CC56)C4C3=O)o2)c([N+](=O)[O-])c1 (stereo not drawn)	i	69	i	i	i
CCCc1cc(=O)oc2cc(OCC(=O)Nc3ccc(S(N)(=O)=O)cc3)ccc12	i	i	i	i	15.3
CCOC(=O)c1ccc(NS(=O)(=O)c2ccc3[nH]c(=O)[nH]c3c2)cc1	i	63.2	i	i	i
O=C1CN(S(=O)(=O)c2ccc([N+](=O)[O-])cc2)CC(=O)N1	i	i	i	i	i
CCn1c(CN2CCCCCC2=O)nnc1SCc1cnc(-c2ccccc2)s1	i	61.8	i	i	i
Cc1ccc(-c2csc(N)n2)s1	i	71.1	i	i	i
CC(=O)N(c1ccc2oc(=O)sc2c1)S(=O)(=O)c1ccccc1	i	i	i	i	i
Oc1cc(CNC2CCCCC2)c(O)cc1CNC1CCCCC1	i	nt	nt	nt	nt
Cc1nc(N2CCN(C(=O)c3ccco3)CC2)c2oc3ccccc3c2n1	i	i	i	nt	nt
Cc1ccc(C)c(CSC2=NCCN2S(=O)(=O)c2ccccc2)c1	i	i	i	i	i
O=C(O[C@@H]1OC2COC(=O)c3cc(O)c(O)c(O)c3-c3c(cc(O)c(O)c3O)C(=O)O[C@@H]([C@H]1O)[C@@H]2O)c1cc(O)c(O)c(O)c1	i	i	i	i	8.8
SMILES	PvdQ inh	PHOSPHO1 block	Yeast superoxide	VIM-2 inhibitor	IMP-1 inhibitor
Cc1cc(OCC(=O)Nc2ccc(CN3CCOCC3)cc2)c2c(C)cc(=O)oc2c1	i	i	i	i	i
CC(NS(=O)(=O)c1ccc2c(c1)CC(C)N2C(=O)C1CC1)c1ccccc1 (stereo not drawn)	i	i	i	i	i
CC(=O)c1cccc(NC(=O)C(C)OC(=O)CCc2nc3ccccc3c(=O)[nH]2)c1 (stereo not drawn)	i	nt	i	nt	nt
CCCc1c(C(=O)N/N=C/c2cccc3ccccc23)nnn1-c1nonc1N	i	62	i	i	i
Cc1sc2ncn3c(C)nnc3c2c1C	i	i	i	10.0	i
CN(C)S(=O)(=O)c1cccc(NC(=S)NC2CCCCC2)c1	i	i	i	i	i
Cc1ccc(S(=O)(=O)C(C#N)c2nc3ccccc3nc2N2CCCCC2)cc1 (stereo not drawn)	nt	93.2	nt	nt	nt
CC(C)(C)c1ccc(-c2csc(NNC3=NCCCCC3)n2)cc1	i	i	i	i	i
FC(F)Oc1ccc(-c2csc(NNC3=NCCCCC3)n2)cc1	i	61	i	i	i
Cn1c(SCCN2CCCC2)nnc1C1CCN(S(=O)(=O)c2cccc(F)c2)CC1	i	i	i	i	i

Screens: PubChem BioAssay, several laboratories
